The source of these data is ChEMBL document CHEMBL2021776, “Highly potent and selective fluorescent antagonists of the human adenosine A₃ receptor based on the 1,2,4-triazolo[4,3-a]quinoxalin-1-one scaffold” (J Med Chem, 2012).

Activity calls are given as the source filed them. No cut-off for these calls is given here. Some results are limits rather than exact numbers.

In one test the target is T1, Adenosine receptor A3 (Homo sapiens, UniProt P0DMS8).
T1 sequence (P0DMS8 whole entry): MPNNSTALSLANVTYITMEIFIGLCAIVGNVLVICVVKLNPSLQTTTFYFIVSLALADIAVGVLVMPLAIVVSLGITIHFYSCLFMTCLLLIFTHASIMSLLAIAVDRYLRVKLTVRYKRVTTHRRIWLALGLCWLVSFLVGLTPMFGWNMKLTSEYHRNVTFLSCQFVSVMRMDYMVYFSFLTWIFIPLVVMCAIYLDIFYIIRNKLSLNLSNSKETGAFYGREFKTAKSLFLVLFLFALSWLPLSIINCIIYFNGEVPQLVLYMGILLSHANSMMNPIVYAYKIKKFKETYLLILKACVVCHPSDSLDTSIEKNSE
As to the kind of experiment: Antagonist activity at human adenosine A3 receptor expressed in forskolin-stimulated CHO cells assessed as inhibition of NECA-induced CRE-SPAP gene transcription by measuring intracellular cAMP level after 5 hrs. It counts as functional, cell-based. Summed up: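 Clonal CHO cells co-expressing CRE-SPAP reporter and human A3 receptor, serum-starved 18 h. Three antagonist concentrations for 30 min at 37 °C, then NECA curves for 30 min, then 1 μM forskolin for 5 h. After 1 h in fresh medium and 65 °C heat step, SPAP activity read as 4-nitrophenyl phosphate hydrolysis (405 nm). Curves globally fitted to an interaction model.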

Test [1] has as its target T2, Adenosine receptor A1 (Homo sapiens) (UniProt P30542).
T2 sequence (whole entry): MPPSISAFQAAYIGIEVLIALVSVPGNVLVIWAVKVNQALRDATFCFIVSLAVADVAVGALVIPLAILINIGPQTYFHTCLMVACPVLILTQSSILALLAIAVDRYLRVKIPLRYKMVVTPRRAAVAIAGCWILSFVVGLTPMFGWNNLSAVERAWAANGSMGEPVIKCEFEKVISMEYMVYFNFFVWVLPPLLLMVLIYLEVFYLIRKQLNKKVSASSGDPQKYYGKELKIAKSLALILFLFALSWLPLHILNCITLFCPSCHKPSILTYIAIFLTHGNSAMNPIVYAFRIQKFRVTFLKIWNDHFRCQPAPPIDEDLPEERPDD
The experiment in a line: Binding affinity to human full length human adenosine A1 receptor expressed in CHO cells after 10 mins by confocal microscopic analysis in presence of DPCPX treated 30 mins before compound challenge. Format: cell-based. Summed up: (§1)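 Live CHO cells stably expressing human A1 receptor were washed in HBS. They were preincubated 30 min at 37 °C with or without 100 nM DPCPX, then exposed to fluorescent ligand (25 nM, or up to 100 nM) for 10 min. Single equatorial confocal images were taken using identical laser power, gain and offset.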

Test [2] has as its target T2, Adenosine receptor A1 (Homo sapiens). The experiment in a line: Binding affinity to human full length human adenosine A1 receptor expressed in CHO cells at 25 nM after 10 mins by confocal microscopic analysis. It counts as cell-based. Summed up: as §1
Test [3] concerns the target T3, Adenosine receptor A3 (Homo sapiens) (UniProt P0DMS8).
T3 sequence (whole entry): T1 sequence (P0DMS8 whole entry)
The experiment in a line: Binding affinity to human adenosine A3 receptor expressed in CHO cells assessed as intracellular fluorescence level after 10 mins by confocal microscopic analysis. Format: cell-based. The gist of the method: (§2)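 Live CHO cells stably expressing human A3 receptor were washed in HBS. They were preincubated 30 min at 37 °C with or without 100 nM MRS1220, then exposed to 25 nM fluorescent ligand for 10 min. Single equatorial confocal images were taken in the continued presence of ligand, using identical laser and detector settings. Images are representative of 3−5 experiments.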

Another test deals with T4, Adenosine receptor A1 (Homo sapiens, UniProt P30542).
T4 sequence (P30542 whole entry): T2 sequence (whole entry)
The experiment in a line: Antagonist activity at human adenosine A1 receptor expressed in CHO cells assessed as inhibition of NECA-induced increase of intracellular calcium level after 5 hrs.

Another test addresses T5, Adenosine receptor A2b (Homo sapiens, UniProt P29275).
T5 sequence (P29275 whole entry): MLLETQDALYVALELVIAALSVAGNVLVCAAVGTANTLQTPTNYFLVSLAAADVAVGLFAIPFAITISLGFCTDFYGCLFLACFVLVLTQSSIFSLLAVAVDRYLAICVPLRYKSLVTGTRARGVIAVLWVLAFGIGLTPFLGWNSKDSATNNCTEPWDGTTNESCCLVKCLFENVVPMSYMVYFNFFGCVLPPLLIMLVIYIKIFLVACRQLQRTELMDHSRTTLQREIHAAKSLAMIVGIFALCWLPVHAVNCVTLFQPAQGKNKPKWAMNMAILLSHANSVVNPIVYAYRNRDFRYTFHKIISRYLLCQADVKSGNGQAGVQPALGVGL
As to the kind of experiment: Antagonist activity at adenosine A2B receptor in HEK293 cells expressing glosensor cAMP biosensor assessed as inhibition of NECA-induced increase of intracellular cAMP level after 5 hrs. Format: functional, cell-based. The gist of the method: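 HEK293 cells stably expressing Glosensor cAMP biosensor, with endogenous human A2B receptor. Cells equilibrated 2 h at 37 °C in HBSS with 3% v/v Glosensor reagent. Antagonist added at 1.5 h, NECA at 2 h. Luminescence read every 2 min for 60 min; maximal read used. pKD estimated from rightward shift of NECA curve by 1 μM antagonist via dose ratio.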

The species named for a further test is Homo sapiens. The experiment in a line: Selectivity ratio of human A1 receptor to human A3 receptor.
Test [4] concerns the target T3, Adenosine receptor A3 (Homo sapiens). The experiment in a line: Binding affinity to human adenosine A3 receptor expressed in CHO cells assessed as intracellular fluorescence level after 10 mins by confocal microscopic analysis in presence of MRS1220 treated 30 mins before compound challenge. It counts as cell-based. Summed up:
as §2

Test [5] has as its target T2, Adenosine receptor A1 (Homo sapiens). The experiment in a line: Binding affinity to human full length human adenosine A1 receptor expressed in CHO cells up to 100 nM after 10 mins by confocal microscopic analysis. It counts as cell-based. The gist of the method:
as §1

As for `COc1ccc(-n2nc3c(NC(=O)CCC(=O)NCCCCCCCCNC(=O)CCCCCNC(=O)COc4ccc(/C=C/C5=[N+]6C(=Cc7ccc(-c8cccs8)n7[B-]6(F)F)C=C5)cc4)nc4ccccc4n3c2=O)cc1`, on Adenosine receptor A3, the Kd is 16.6 nM.
On to `COc1ccc(-n2nc3c(NC(=O)CCC(=O)NCCOCCOCCNC(=O)CCCCCNC(=O)COc4ccc(C5=[N+]6C(=Cc7ccc(-c8cccs8)n7[B-]6(F)F)C=C5)cc4)nc4ccccc4n3c2=O)cc1`, for which the result in [1] was inactive. Moreover, the outcome in [2], in [3] and in [4] was Active. Also, the Kd was 166 nM on Adenosine receptor A1, less than 1000 nM on Adenosine receptor A2b and 3.39 nM at Adenosine receptor A3. In the test filed under Homo sapiens, the Selectivity ratio worked out at 50.
In the case of `COc1ccc(-n2nc3c(NC(=O)CCC(=O)NCCOCCOCCNC(=O)CCOCCOCCOCCOCCOCCOCCOCCOCCOCCOCCOCCOCCNC(=O)c4ccc(-c5c6ccc(=[N+](C)C)cc-6oc6cc(N(C)C)ccc56)c(C(=O)[O-])c4)nc4ccccc4n3c2=O)cc1`, the Kd at Adenosine receptor A3 was 5.62 nM.
The same measure, in the same setting: under `COc1ccc(-n2nc3c(NC(=O)CCC(=O)NCCCCCCCCN)nc4ccccc4n3c2=O)cc1` stands 0.331 nM; under `COc1ccc(-n2nc3c(NC(=O)CN)nc4ccccc4n3c2=O)cc1`, 1.45 nM.
For `COc1ccc(-n2nc3c(NC(=O)c4ccc(N)cc4)nc4ccccc4n3c2=O)cc1`, the Kd at Adenosine receptor A3 is 38 nM.
On to `CCN1/C(=C/C=C/C=C/C2=[N+](CCCCCC(=O)NCCOCCOCCNC(=O)CCC(=O)Nc3nc4ccccc4n4c(=O)n(-c5ccc(OC)cc5)nc34)c3cc(S(=O)(=O)[O-])ccc3C2(C)C)C(C)(C)c2cc(S(=O)(=O)O)ccc21`, for which the Kd at Adenosine receptor A3 was 148 nM.
For the compound `COc1ccc(-n2nc3c(NC(=O)CCC(=O)NCCOCCOCCNC(=O)CCCCCNC(=O)COc4ccc(/C=C/C5=[N+]6C(=Cc7ccc(-c8cccs8)n7[B-]6(F)F)C=C5)cc4)nc4ccccc4n3c2=O)cc1`, the result in test [5] and in [4] was inactive. The result in test [3] was Active. Further, the Kd on Adenosine receptor A1 is 275 nM; on Adenosine receptor A2b, less than 1000 nM; on Adenosine receptor A3, 0.437 nM. For the same compound, in the test listed under Homo sapiens, the Selectivity ratio was 650.
As to `COc1ccc(-n2nc3c(NC(=O)CCC(=O)NCCOCCOCCN)nc4ccccc4n3c2=O)cc1`, on Adenosine receptor A3, the Kd was 20.9 nM.
